Source: PubChem (The Scripps Research Institute Molecular Screening Center)
proCasp3 act: procaspase-3 (human) activation. activation, % at 8.5 µM. P42574. recombinant procaspase-3 D3A, Ac-DEVD-pNA absorbance 405 nm. 330,000 tested, 0.11% active;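 active = activation above the mean of all tested compounds plus 3 SD, cut at about 21% in these data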;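 note: 0% = DMSO alone and 100% = DMSO wells spiked with extra 5 µM PC-3 D3A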
Target sequence (P42574 whole entry D9A/D28A/D175A): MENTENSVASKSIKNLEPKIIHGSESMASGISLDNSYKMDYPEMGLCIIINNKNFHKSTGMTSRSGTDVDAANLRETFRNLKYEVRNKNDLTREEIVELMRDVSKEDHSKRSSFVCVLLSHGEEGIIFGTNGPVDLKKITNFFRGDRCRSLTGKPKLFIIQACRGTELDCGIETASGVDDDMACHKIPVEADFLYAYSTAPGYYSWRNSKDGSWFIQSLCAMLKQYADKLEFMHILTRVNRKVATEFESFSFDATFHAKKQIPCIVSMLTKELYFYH
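Assay system – Procaspase-3 D3A mutant · Benchmarks – DMSO low control, extra-enzyme high control · Technique – 405 nm absorbance of p-nitroaniline, reads at 0 and 120 min · Doses – 8.5 µM nominal · Measure – % activation between DMSO and enzyme-spiked controls · Also added – Ac-DEVD-pNA chromogenic peptide substrate · Schedule – 1 h compound preincubation, 2 h substrate hydrolysis at 25 °C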
LYPLA2 inh: blocks human lysophospholipase 2, a PME1 counter-screen; O95372; recombinant LYPLA2, FP-Rh probe fluorescence polarization; inhibition, % at 5.9 µM; 320,000 tested, 0.38% active; AID 2177;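 active = inhibition above the screen-wide mean plus 3 SD, limit set per campaign, cut at about 26% in these data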;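 note: 0% = LYPLA2 with DMSO and 100% = wells lacking LYPLA2 enzyme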
PREPL inhibitor: inhibits the human prolyl oligopeptidase-like enzyme; inhibition, % at 5.96 µM; 320,000 tested, 0.68% active; AID 2751; recombinant PREPL, fluorescence polarization activity-based probe; Q4J6C6;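 note: 0% = enzyme with DMSO and 100% = wells lacking enzyme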
procasp7 counter: counter-screen for procaspase-3 activators: activators of human procaspase-7. P55210. recombinant procaspase-7, Ac-DEVD-pNA absorbance 405 nm; D23A/D198A/D206A triple mutant, cannot self-cleave; scale: DMSO 0, 5 µM enzyme 100. activation, % at 8.5 µM. 330,000 tested, 0.093% active. AID 463210;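 active = percent activation above the screen-wide mean plus 3 SD, cut at about 25% in these data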
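Assay system: Uncleavable procaspase-7 mutant enzyme | Input: 2 µM procaspase-7 mutant as dispensed | Timing: 1 h compound preincubation, 2 h substrate cleavage, 25 °C | Repeats: One well per compound | Control set: DMSO wells as 0%, DMSO with 5 µM added PC-7 as 100% | Technique: Epi-absorbance of released pNA at 405 nm, two timepoints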
LYPLA1 inh: LYPLA1 (human) inhibition in PME1 counter-screen | AID 2174 | 320,000 tested, 0.16% active | O75608 | recombinant LYPLA1, FP-Rh probe fluorescence polarization | inhibition, % at 5.9 µM;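 active = inhibition above the mean of all tested compounds plus 3 SD, set per campaign, cut at about 14% in these data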;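 note: inhibitors block serine hydrolase probe labeling of LYPLA1 so polarization falls; 0% = enzyme with DMSO and 100% = wells lacking LYPLA1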
Target sequence (O75608 whole entry, looked up): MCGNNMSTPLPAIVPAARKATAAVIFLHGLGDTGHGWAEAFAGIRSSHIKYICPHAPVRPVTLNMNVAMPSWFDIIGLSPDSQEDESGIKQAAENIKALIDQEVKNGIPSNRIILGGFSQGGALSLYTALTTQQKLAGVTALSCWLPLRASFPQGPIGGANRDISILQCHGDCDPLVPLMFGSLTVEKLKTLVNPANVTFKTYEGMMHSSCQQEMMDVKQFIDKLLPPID
PREPL confirm: confirmation of human PREPL enzyme inhibitors | 2,000 tested, 67% active | recombinant PREPL, fluorescence polarization activity probe | inhibition, % at 5.96 µM | shares compounds with PREPL inhibitor;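 note: 0% = protein with DMSO and 100% = wells lacking protein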
* hit, by the source's call; . = not tested or not shown. Most compounds without a hit are left out; they make up all but 1.1% or so of the library. Cut-off read from the data, not from the text of the source, unless noted: active = inhibition above about 43%; inactive = the rest.

SMILES	proCasp3 act	LYPLA2 inh	PREPL inhibitor	procasp7 counter	LYPLA1 inh	PREPL confirm
C[C@H]1COC(=O)[C@H](Cc2ccc(F)cc2)C/C=C\C[C@@H](CC(=O)N(CCO)Cc2ccccc2)C(=O)N1	4.1	.	24.7	5.0	.	.
O=C(C1=C[C@H](c2ccc(Br)cc2)C[C@H](OCCCCO)O1)N1CCN(Cc2ccc3c(c2)OCO3)CC1	6.5	7.4	34.0	5.2	-4.6	.
Cc1cc(OCC(=O)NCCCN2CCOCC2)c2c(C)c(C)c(=O)oc2c1	1.2	4.0	4.0	1.0	4.0	.
COc1cc(C=NNc2ccc(S(=O)(=O)Nc3ccccc3C(=O)O)cc2[N+](=O)[O-])ccc1O	-10.8	.	55.0*	-3.8	.	37.9
Cc1ccccc1OCCCC(=O)Nc1ccc(N2CCOCC2)cc1	-3.0	-0.5	50.4*	-2.9	2.6	34.2
Cc1ccc(OCC(=O)Nc2ccc(N3CCN(C(=O)c4ccco4)CC3)cc2)cc1	-0.7	5.7	51.6*	-0.7	0.5	43.5*
COc1ccc(CCNC(=O)c2cc3c(=O)n4ccccc4nc3n(CCCN3CCOCC3)c2=N)cc1OC	-9.7	-6.1	19.3	-11.6	-8.0	.
COc1ccc2c(CC(=O)Nc3ccc(N4CCOCC4)cc3)coc2c1	-0.9	0.4	53.7*	-0.1	2.4	59.5*
O=C1N/C(=C/c2ccc(N3CCOCC3)cc2)C(=O)N1Cc1ccc(F)cc1	-11.5	0.1	48.3*	-2.0	3.0	75.4*
C/C(N)=C(/C#N)C(=O)COC(=O)C1CCN(S(=O)(=O)c2cccs2)CC1	8.3	.	-7.0	9.4	.	.
Brc1csc(/C=N/Nc2nc3ccccc3s2)c1	-0.1	20.3	53.7*	2.6	-9.7	40.5
CC[C@@H](C)[C@@H]1CN([C@@H](C)CN2CCC[C@H]2CN2C(N)=NC[C@@H]2Cc2ccccc2)C(=N)N1CCCC1CCCC1	2.0	.	43.7*	6.1	.	49.9*
COc1cc(-c2nnc(-c3ccncc3)o2)ccc1OCc1ccccc1	2.7	14.9	44.4*	9.0	3.1	42.9
COc1ccc(-c2nnc(-c3ccccc3)o2)cc1OC	2.8	-0.7	-6.4	0.5	-0.8	.
COc1cc(/C=N/N2CCN(Cc3ccc(Cl)cc3)CC2)ccc1OC(C)=O	-3.1	11.7	41.0	-1.6	4.3	.
COc1ccc(CCNC(=O)c2cc3c(=O)n4ccccc4nc3n(CCCN3CCOCC3)c2=N)cc1	-4.4	-5.8	58.4*	-9.1	-4.2	51.9*
COc1ccccc1-c1nnc2sc(-c3ccc(N(C)C)cc3)nn12	-3.4	4.3	51.7*	-19.7	3.0	48.2*
COc1ccc2c(/C=N/Nc3ccc(C(=O)O)cc3)c[nH]c2c1	7.0	9.5	56.3*	-11.4	3.4	9.8
CN(CC(=O)Nc1ccccc1Cl)CC(=O)c1c(N)n(Cc2ccccc2)c(=O)n(C)c1=O	-2.4	-4.6	1.7	-3.9	-1.0	.
Cc1ccc(C)c(Cn2nc(-c3ccccc3)ccc2=O)c1	-3.2	-3.5	0.9	1.1	-5.5	.
Cc1cc(C)n2nc(SCc3cc(=O)oc4cc(C)c(C)cc34)nc2n1	2.0	5.0	40.9	2.1	3.2	.
Cc1ccc(/C=C/C(=O)Nc2ccc(N(C)C)cc2)o1	-6.2	-3.3	47.8*	-3.5	-1.4	42.4
O=[N+]([O-])c1cc(-c2nnc(-c3ccccc3)o2)ccc1Oc1ccc(Cl)cc1	-6.0	-4.0	3.4	-5.3	-2.6	.
CCNc1nc(NCC)n2c(SC(C(=O)Nc3cc(Cl)cc(Cl)c3)c3ccccc3)nnc2n1 (stereo not drawn)	-3.4	-6.7	10.3	1.6	-5.2	.
CC1C(=O)N2CCCc3cc(NC(=O)COc4ccc(Cl)cc4)cc1c32 (stereo not drawn)	2.2	7.5	30.3	7.1	0.8	.
